Experimental data reported in ChEMBL document CHEMBL3272327, “Hypocholesterolemic activity of 1,3-bis(substituted phenoxy)-2-propanones” (J Med Chem, 1976).

Key:
Rattus norvegicus [1] = assay: Effect on spleen weight in rat at 10 mg/kg/day administered for 16 days measured 24 hrs after last drug dosage relative to total body weight (reference value: 0.55 +/- 0.12%); format: ADME, organism-based; conditions: in vivo
Rattus norvegicus [2] = assay: Hypocholesterolemic activity in rat assessed as [14C]cholesterol level in stomach at 10 mg/kg/day administered for 1 week measured after 22 hrs on day 7 by scintillation counting analysis (reference value: 8.87 +/- 4.00%); format: functional
Method in brief: (§1)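 Male rats were dosed orally for 1 week (10 mg/kg/day) or with 1% CMC. On day 7 they received 5 μCi [4-14C]cholesterol orally and were killed after 22 hr. Organs were homogenized (10% in water); 0.1-cc aliquots of homogenate, urine, blood or feces were digested with Protosol. Samples were counted in toluene/Triton X-100 (2:1) scintillant with 0.4% PPO and 0.01% POPOP. Results are % of dose per tissue, N = 6.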

Rattus norvegicus [3] = assay: Decrease in lipase level in rat liver at 10 mg/kg/day administered for 16 days (reference value: 100 +/- 39%); format: functional; design: scale not given: the % may be the effect or the level left
Rattus norvegicus [4] = assay: Hypocholesterolemic activity in rat assessed as [14C]palmitic acid level in liver at 10 mg/kg/day administered for 1 week measured after 22 hrs on day 7 by scintillation counting analysis (reference value: 8.06 +/- 1.33%); format: functional
Method in brief: (§2)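 Male Sprague-Dawley rats on lab chow dosed orally once daily for 1 week at 10 mg/kg/day, suspended in 1% CMC, or given vehicle alone. On day 7, 5 μCi [1-14C]palmitic acid given orally. Killed after 22 hr; organs made into 10% water homogenates. Aliquots of 0.1 cc of homogenate, urine, blood or feces were digested and scintillation counted. Output is % of dose per tissue, N = 6.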

Rattus norvegicus [5] = assay: Hypocholesterolemic activity in rat assessed as [14C]cholesterol level in liver at 10 mg/kg/day administered for 1 week measured after 22 hrs on day 7 by scintillation counting analysis (reference value: 19.80 +/- 2.93%); format: functional; method in brief: as §1
Rattus norvegicus [6] = assay: Hypocholesterolemic activity in rat assessed as [14C]palmitic acid level in stomach at 10 mg/kg/day administered for 1 week measured after 22 hrs on day 7 by scintillation counting analysis (reference value: 0.65 +/- 0.46%); format: functional; method in brief: as §2
Rattus norvegicus [7] = assay: Hypocholesterolemic activity in rat assessed as serum triglyceride level at 10 mg/kg/day administered for 8 days (reference value: 100 +/- 15%); format: functional
Method in brief: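 Male Sprague-Dawley rats dosed orally at 10 mg/kg/day in 1% CMC. Serum triglycerides were measured with a stat pack kit after 8 days of dosing. Expressed as percent of vehicle control, N = 8; Student's t test.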

Rattus norvegicus [8] = assay: Hypocholesterolemic activity in rat assessed as [14C]palmitic acid recovery at 10 mg/kg/day administered for 1 week measured after 22 hrs on day 7 by scintillation counting analysis (reference value: 98%); format: functional; method in brief: as §2
Rattus norvegicus [9] = assay: Effect on body weight in rat at 10 mg/kg/day administered for 16 days measured on day 16 (reference value: 233 +/- 16 gms); format: ADME, organism-based; conditions: in vivo, 384 h
Method in brief: (§3)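 Male Sprague-Dawley rats with chow and water ad libitum. Compound suspended in 1% CMC-water and given orally by intubation needle at 11:00 a.m., 1, 5, 10 or 50 mg/kg/day, for 16 days. Body weight (g) recorded on days 0, 7 and 16. N = 8.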

Rattus norvegicus [10] = assay: Effect on lipid content in rat liver at 10 mg/kg/day administered for 16 days (reference value: 100 +/- 16%); format: ADME, organism-based; conditions: in vivo, 384 h
Rattus norvegicus [11] = assay: Effect on brain weight in rat at 5 mg/kg/day administered for 16 days measured 24 hrs after last drug dosage relative to total body weight (reference value: 0.67 +/- 0.05%); format: ADME, organism-based; conditions: in vivo
Rattus norvegicus [12] = assay: Effect on body weight in rat at 1 mg/kg/day administered for 16 days measured on day 7 (reference value: 173 +/- 12 gms); format: ADME, organism-based; conditions: in vivo, 384 h; method in brief: as §3
Rattus norvegicus [13] = assay: Effect on spleen weight in rat at 1 mg/kg/day administered for 16 days measured 24 hrs after last drug dosage relative to total body weight (reference value: 0.55 +/- 0.12%); format: ADME, organism-based; conditions: in vivo
Rattus norvegicus [14] = assay: Effect on brain weight in rat at 50 mg/kg/day administered for 16 days measured 24 hrs after last drug dosage relative to total body weight (reference value: 0.67 +/- 0.05%); format: ADME, organism-based; conditions: in vivo
Rattus norvegicus [15] = assay: Effect on vesicular gland weight in rat at 50 mg/kg/day administered for 16 days measured 24 hrs after last drug dosage relative to total body weight (reference value: 0.10 +/- 0.04%); format: ADME, organism-based; conditions: in vivo
Rattus norvegicus [16] = assay: Hypocholesterolemic activity in rat assessed as [14C]palmitic acid level in lung at 10 mg/kg/day administered for 1 week measured after 22 hrs on day 7 by scintillation counting analysis (reference value: 0.53 +/- 0.15%); format: functional; method in brief: as §2
Rattus norvegicus [17] = assay: Uterotrophic activity in ovariectomized Sprague-Dawley rat assessed as uterine weight administered for 3 days (reference value: 100 +/- 27%); format: organism-based, Uterus; conditions: in vivo, 72 h
Rattus norvegicus [18] = assay: Hypocholesterolemic activity in Sprague-Dawley rat assessed as serum cholesterol level at 5 mg/kg/day, po administered via intubation measured on day 16 by Liebermann-Burchard reaction (reference value: 100 +/- 8%); format: functional
Rattus norvegicus [19] = assay: Effect on body weight in rat at 5 mg/kg/day administered for 16 days measured on day 7 (reference value: 173 +/- 12 gms); format: ADME, organism-based; conditions: in vivo, 384 h; method in brief: as §3
Rattus norvegicus [20] = assay: Hypocholesterolemic activity in [14C]palmitic acid-treated rat assessed as decrease in 14C fatty acid incorporation into cholesterol ester fraction in liver at 10 mg/kg/day administered for 1 week by scintillation counting analysis; format: functional; design: scale not given: the % may be the effect or the level left
Rattus norvegicus [21] = assay: Hypocholesterolemic activity in rat assessed as [14C]palmitic acid level in testes at 10 mg/kg/day administered for 1 week measured after 22 hrs on day 7 by scintillation counting analysis (reference value: 0.22 +/- 0.10%); format: functional, Testis; method in brief: as §2
Rattus norvegicus [22] = assay: Effect on heart weight in rat at 10 mg/kg/day administered for 16 days measured 24 hrs after last drug dosage relative to total body weight (reference value: 0.37 to 0.43%); format: ADME, organism-based; conditions: in vivo
Rattus norvegicus [23] = assay: Increase in lipase level in rat serum at 10 mg/kg/day administered for 16 days (reference value: 100 +/- 39%); format: functional
Method in brief: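 Male Sprague-Dawley rats dosed orally at 10 mg/kg/day in 1% CMC for 16 days. Serum lipase was measured with a commercial serum lipase kit. Expressed as percent of vehicle control, N = 8.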

[24] = Toxicity in ip dosed CF1 mouse assessed as animal death; format: organism-based; conditions: in vivo
Method in brief: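 Male CF1 mice given active propanones ip over 10 mg to 6 g/kg where solubility allowed; deaths recorded to estimate LD50.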

Rattus norvegicus [25] = assay: Effect on food intake in rat at 10 mg/kg/day measured during first week (reference value: 19.1 +/- 1.7 gms); format: ADME, organism-based; conditions: in vivo
Method in brief: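 Male rats dosed orally at 1, 5, 10 or 50 mg/kg/day in 1% CMC. Average food intake in grams per rat per week measured over a 2-week period, first and second weeks reported separately. N = 8, Student's t test against the 1% CMC control.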

Rattus norvegicus [26] = assay: Hypocholesterolemic activity in rat assessed as [14C]cholesterol level in vas deferens at 10 mg/kg/day administered for 1 week measured after 22 hrs on day 7 by scintillation counting analysis (reference value: 0.03 +/- 0.02%); format: functional; method in brief: as §1
Rattus norvegicus [27] = assay: Hypocholesterolemic activity in rat assessed as [14C]cholesterol level in blood at 10 mg/kg/day administered for 1 week measured after 22 hrs on day 7 by scintillation counting analysis (reference value: 0.01 +/- 0.01%); format: functional; method in brief: as §1

## Cc1ccc(OCC(=O)COc2ccc(C)cc2)cc1
Rattus norvegicus [1]
  Activity: 0.6%
Rattus norvegicus [2]
  Activity: 3.36%
Rattus norvegicus [3]
  Activity: 68%
Rattus norvegicus [4]
  Activity: 9.26%
Rattus norvegicus [5]
  Activity: 22.19%
Rattus norvegicus [6]
  Activity: 0.48%
Rattus norvegicus [7]
  Activity: 70%
Rattus norvegicus [8]
  Activity: 96.75%
Rattus norvegicus [9]
  Activity: 234 g
Rattus norvegicus [10]
  Activity: 88%
Rattus norvegicus [11]
  Activity: 0.73%
Rattus norvegicus [12]
  Activity: 166 g
Rattus norvegicus [13]
  Activity: 0.43%
Rattus norvegicus [14]
  Activity: 0.83%
Rattus norvegicus [15]
  Activity: 0.15%
Rattus norvegicus [16]
  Activity: 0.5%
Rattus norvegicus [17]
  Activity: 82%
Rattus norvegicus [18]
  Activity: 56%
Rattus norvegicus [19]
  Activity: 168 g
Rattus norvegicus [20]
  Activity: 46%
Rattus norvegicus [21]
  Activity: 0.25%
Rattus norvegicus [22]
  Activity: 0.38%
Rattus norvegicus [23]
  Activity: 222%
[24]
  LD50: 1500 mg/kg
Rattus norvegicus [25]
  Activity: 18.2 g
Rattus norvegicus [26]
  Activity: 0.07%
Rattus norvegicus [27]
  Activity: 0.01%
